From ChEMBL document CHEMBL1124147 (J Med Chem, 1988)

Key:
[1] = biological target: T1, Muscarinic acetylcholine receptor M1 (Rattus norvegicus, UniProt P08482); experiment: Inhibition of [3H]pirenzepine binding to rat brain membrane Muscarinic acetylcholine receptor M1
T1 sequence (P08482 whole entry): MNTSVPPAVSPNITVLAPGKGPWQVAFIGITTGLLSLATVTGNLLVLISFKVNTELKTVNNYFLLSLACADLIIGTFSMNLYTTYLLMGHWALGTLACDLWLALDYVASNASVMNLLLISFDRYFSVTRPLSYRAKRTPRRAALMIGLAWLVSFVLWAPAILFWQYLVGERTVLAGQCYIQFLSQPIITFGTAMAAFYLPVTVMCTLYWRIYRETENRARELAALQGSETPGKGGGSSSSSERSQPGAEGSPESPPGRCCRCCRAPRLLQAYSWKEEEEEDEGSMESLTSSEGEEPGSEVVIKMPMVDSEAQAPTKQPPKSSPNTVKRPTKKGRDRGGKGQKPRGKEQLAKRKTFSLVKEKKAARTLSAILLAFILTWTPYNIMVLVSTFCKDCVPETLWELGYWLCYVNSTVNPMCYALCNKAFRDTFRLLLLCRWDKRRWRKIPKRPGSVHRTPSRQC

[2] = (§1) Muscarinic agonist index (Ki in [3H]QNB / Ki in [3H]-OXO-M) was determined; format: functional
[3] = biological target: T2, Muscarinic acetylcholine receptor M2 (Rattus norvegicus, UniProt P10980); experiment: Inhibition of [3H]quinuclidinyl benzilate binding to Muscarinic acetylcholine receptor M2 of rat heart
T2 sequence (P10980 whole entry): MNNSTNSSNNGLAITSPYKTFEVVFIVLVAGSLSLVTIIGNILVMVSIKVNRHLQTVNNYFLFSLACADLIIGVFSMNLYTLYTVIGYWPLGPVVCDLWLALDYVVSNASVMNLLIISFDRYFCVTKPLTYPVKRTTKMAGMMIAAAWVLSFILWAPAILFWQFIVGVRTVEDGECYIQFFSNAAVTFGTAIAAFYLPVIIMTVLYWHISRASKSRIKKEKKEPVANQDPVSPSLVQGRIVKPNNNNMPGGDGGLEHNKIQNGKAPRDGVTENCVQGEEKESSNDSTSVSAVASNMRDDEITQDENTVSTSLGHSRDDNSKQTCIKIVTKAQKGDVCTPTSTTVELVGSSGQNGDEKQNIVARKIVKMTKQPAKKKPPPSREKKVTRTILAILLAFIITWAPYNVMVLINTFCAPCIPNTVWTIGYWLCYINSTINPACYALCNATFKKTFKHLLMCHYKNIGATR

[4] = biological target: T2, Muscarinic acetylcholine receptor M2; experiment: Inhibition of [3H]quinuclidinyl benzilate binding to Muscarinic acetylcholine receptor M2 in rat brain membrane; format: cell membranes
Cavia porcellus [5] = species on record: Cavia porcellus; experiment: Effective concentration of compound for the agonistic activity on guinea pig ileum; format: functional
Outline: (§2)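 Isolated ileum preparation, with the agonist EC50 and the antagonist IC50 read from dose-response curves.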

Cavia porcellus [6] = species on record: Cavia porcellus; experiment: Compound was tested for the antagonistic activity on guinea pig ileum; format: functional; outline: as §2
[7] = M-1 selectivity expressed as M-2/M-1 index (Ki in [3H]-QNB / Ki in [3H]PZ) was determined
Outline: (§3)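 Ratio of Ki from [3H]QNB binding in rat heart to Ki from [3H]PZ binding in rat brain membranes. Ki = IC50/(1+[L]/Kd) in both. Heart assay: tissue homogenized with an ultraturrax, 4 mg tissue per assay, QNB Kd 9.1 ± 0.7 pM.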

[8] = biological target: Muscarinic acetylcholine receptor; experiment: Inhibition of [3H]oxotremorine-M binding to rat brain membrane Muscarinic acetylcholine receptor
[9] = M-1 selectivity expressed as M-2/M-1 index (Ki in [3H]QNB / Ki in [3H]-PZ) was determined; format: functional; outline: as §3
[10] = as §1
Cavia porcellus [11] = species on record: Cavia porcellus; experiment: Compound was tested for the agonistic activity on guinea pig ileum; format: functional; outline: as §2
[12] = biological target: T2, Muscarinic acetylcholine receptor M2; experiment: Compound was tested for the inhibition of [3H]quinuclidinyl benzilate binding to Muscarinic acetylcholine receptor M2 in rat brain membrane; format: cell membranes

Compound	IC50 [1]	M-agonist index [2]	IC50 [3]	IC50 [4]	EC50 (Cavia porcellus [5])	IC50 (Cavia porcellus [6])	Ratio [7]	IC50 [8]	Ratio [9]	M-agonist index [10]	EC50 (Cavia porcellus [11])	IC50 [12]
COc1noc2c1C[N+](C)(C)CC2.[I-]	2.8 µM	279	9.5 µM	74 µM	8.2 µM	> 3 µM	0.42	0.043 µM				
CCOC(=O)C1=CCC[S+](C)C1.[Cl-] (configuration not stated)	0.4 µM	387	3.9 µM	22 µM			1.2	0.0092 µM				
Cn1oc2c(c1=O)C[S+](C)CC2.[I-] (configuration not stated)	30 µM	81	10 µM	110 µM	9.3 µM	> 6 µM	0.04	0.22 µM				
COc1noc2c1CSCC2	> 1000 µM		> 1000 µM	> 1000 µM	> 50 µM	> 50 µM		> 1000 µM				
COC(=O)C1=CCC[S+](C)C1.[I-] (configuration not stated) [SULFOARECOLINE IODIDE]	2.6 µM	3930	2.5 µM	34 µM			0.12	0.0014 µM				
COC(=O)C1=CCCN(C)C1 [ARECOLINE]					0.15 µM	> 1 µM						
COc1noc2c1CN(C)CC2	6.4 µM		16 µM	38 µM		> 0.2 µM		0.028 µM	0.31	220	0.83 µM	
CCOc1noc2c1C[S+](C)CC2.[I-] (configuration not stated)	0.53 µM	3.3	4.9 µM		> 50 µM	15 µM	1.2	0.23 µM				4.6 µM
CC(C)Oc1noc2c1C[S+](C)CC2.[I-] (configuration not stated)	0.43 µM	20	1.8 µM	4.8 µM	6.2 µM	> 3 µM	0.53	0.039 µM				
COc1noc2c1C[S+](C)CC2.[I-] (configuration not stated)	4.1 µM	307	1.6 µM	36 µM	0.84 µM	> 0.4 µM	0.05	0.019 µM				
Cn1oc2c(c1=O)CSCC2	> 1000 µM		> 1000 µM	> 1000 µM	> 50 µM	> 50 µM		> 1000 µM				
C#CCOc1noc2c1C[S+](C)CC2.[I-] (configuration not stated)	0.25 µM	128	0.44 µM	2.6 µM	0.56 µM	> 0.2 µM	0.22	0.0033 µM				
